Test results: ChEMBL document CHEMBL1158484 (J Med Chem, 2009)
Calls of active or inactive are those of the source. The calls are words filed in the database; no cut-off is given here.

How the values were obtained:
[1] = Selectivity index, ratio of IC50 for rat L6 cells to IC50 for bloodstream Trypanosoma brucei rhodesiense STIB900; assay type: toxicity, cell-based; settings: read-out: Ratio IC50
[2] = Selectivity index, ratio of IC50 for rat L6 cells to IC50 for chloroquine-resistant Plasmodium falciparum K1; assay type: toxicity, cell-based; settings: read-out: Ratio IC50
Method in brief: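 Ratio of L6 IC50 to P. falciparum K1 IC50. L6: 4000 cells, 70 h at 37 °C, Alamar blue fluorescence. Parasites: infected human erythrocytes (1.25% hematocrit, 0.3% parasitemia) in low-O2 gas for 48 h, then [3H]-hypoxanthine for 24 h, uptake counted. Sigmoidal IC50s, two independent runs in duplicate.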

[3] = system: L6; assay: Cytotoxicity against rat L6 cells after 70 hrs by alamar blue assay; assay type: cell-based; settings: L6, 70 h
[4] = system: Trypanosoma brucei rhodesiense; assay: Antitrypanosomal activity against bloodstream Trypanosoma brucei rhodesiense STIB900 after 70 hrs by alamar blue assay; assay type: functional, organism-based; settings: STIB900, 70 h
Method in brief: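 Bloodstream forms, 2000 per well, in supplemented MEM with Earle's salts (0.2 mM 2-mercaptoethanol, 1 mM pyruvate, 0.5 mM hypoxanthine, 15% heat-inactivated horse serum). Serial dilutions, 70 h at 37 °C, 5% CO2. IC50 from sigmoidal curves; two independent runs in duplicate. DMSO ≤1%.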

[5] = system: Leishmania donovani; assay: Antileishmanial activity against axenic amastigotes of Leishmania donovani MHOM/SD/62/1S-CL2D after 72 hrs; assay type: functional, organism-based
Method in brief: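 Axenic amastigotes (adapted from promastigotes), 6×10^4 per well, amastigote medium, 37 °C. 2-fold compound dilutions; 72 h at 37 °C, humidified 5% CO2. Growth read by tetrazolium CellTiter absorbance at 490 nm several hours after reagent addition. IC50 from four-parameter dose–response fit. DMSO ≤1%.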

[6] = system: Plasmodium falciparum; assay: Antiplasmodial activity after 48 hrs against chloroquine-resistant Plasmodium falciparum K1 infected human erythrocytes by [3H]hypoxanthine uptake; assay type: functional, organism-based
[7] = Selectivity index, ratio of IC50 for rat L6 cells to IC50 for axenic amastigotes of Leishmania donovani MHOM/SD/62/1S-CL2D; assay type: toxicity, cell-based; settings: read-out: Ratio IC50
Method in brief: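 Ratio of L6 IC50 to L. donovani IC50. L6: 4000 cells in RPMI 1640 with 10% FBS, 70 h at 37 °C, then Alamar blue 2–3 h, fluorescence 536/588 nm. Leishmania: 6×10^4 axenic amastigotes per well, 2-fold dilutions, 72 h at 37 °C in 5% CO2, tetrazolium CellTiter read at 490 nm. IC50 from a four-parameter dose–response fit.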

[8] = system: Trypanosoma brucei rhodesiense; assay: Antitrypanosomal activity against bloodstream Trypanosoma brucei rhodesiense STIB900 infected in NMRI mouse assessed as parasite free mouse survival at 100 mg/kg, po administered for 4 consecutive days from day 3 to 6 postinfection measured up to 60 days; assay type: functional, organism-based; parameters: dose 100 mg/kg
[9] = system: Trypanosoma brucei rhodesiense; assay: Antitrypanosomal activity against bloodstream Trypanosoma brucei rhodesiense STIB900 infected in NMRI mouse assessed as survival rate at 100 mg/kg, po administered 4 consecutive days from day 3 to 6 postinfection; assay type: functional
Method in brief: (§1)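 Female NMRI mice infected ip with 2×10^4 STIB900 bloodstream forms. Groups of four treated on days 3–6 postinfection. Compounds in DMSO diluted with water to a final 10% DMSO. Untreated infected controls. Tail blood checked for parasitemia to day 60. Surviving aparasitemic mice at day 60 scored cured; mean survival time in days from recorded deaths.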

[10] = system: Trypanosoma brucei rhodesiense; assay: Antitrypanosomal activity against bloodstream Trypanosoma brucei rhodesiense STIB900 infected in NMRI mouse assessed as parasite free mouse survival at 25 mg/kg, po administered for 4 consecutive days from day 3 to 6 postinfection measured up to 60 days; assay type: functional, organism-based; parameters: dose 25 mg/kg
Method in brief: (§2)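 Female NMRI mice infected ip with 2×10^4 STIB900 bloodstream forms; groups of four dosed on 4 consecutive days, days 3-6 postinfection. Compounds in DMSO diluted with water to 10% DMSO. Untreated infected controls. Tail-blood parasitemia followed to day 60; surviving aparasitemic mice at day 60 scored cured; mean survival time recorded.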

[11] = system: Trypanosoma brucei brucei; assay: Antitrypanosomal activity against second-stage Trypanosoma brucei brucei GVR35 infected in african sleeping sickness CNS mouse model; assay type: functional, organism-based
[12] = system: Trypanosoma brucei rhodesiense; assay: Antitrypanosomal activity against bloodstream Trypanosoma brucei rhodesiense STIB900 infected in NMRI mouse assessed as survival rate at 25 mg/kg, po administered 4 consecutive days from day 3 to 6 postinfection; assay type: functional; method in brief: as §1
[13] = system: Trypanosoma brucei rhodesiense; assay: Antitrypanosomal activity against bloodstream Trypanosoma brucei rhodesiense STIB900 infected in NMRI mouse assessed as survival rate at 5 mg/kg, ip administered 4 consecutive days from day 3 to 6 postinfection; assay type: functional; settings: route intraperitoneal; method in brief: as §1
[14] = system: Leishmania donovani; assay: Ratio of compound IC50 to pentamidine IC50 for Leishmania donovani MHOM/SD/62/1S-CL2D; assay type: functional
[15] = system: Trypanosoma brucei rhodesiense; assay: Ratio compound IC50 to pentamidine IC50 for Trypanosoma brucei rhodesiense STIB900; assay type: functional
[16] = system: Trypanosoma brucei rhodesiense; assay: Antitrypanosomal activity against bloodstream Trypanosoma brucei rhodesiense STIB900 infected in NMRI mouse assessed as survival rate at 2 mg/kg, ip administered 4 consecutive days from day 3 to 6 postinfection; assay type: functional; settings: route intraperitoneal; method in brief: as §1
[17] = system: Trypanosoma brucei rhodesiense; assay: Antitrypanosomal activity against bloodstream Trypanosoma brucei rhodesiense STIB900 infected in NMRI mouse assessed as survival rate at 1 mg/kg, ip administered 4 consecutive days from day 3 to 6 postinfection; assay type: functional; settings: route intraperitoneal; method in brief: as §1
[18] = system: Trypanosoma brucei rhodesiense; assay: Antitrypanosomal activity against bloodstream Trypanosoma brucei rhodesiense STIB900 infected in NMRI mouse assessed as parasite free mouse survival at 2 mg/kg, ip administered for 4 consecutive days from day 3 to 6 postinfection measured up to 60 days; assay type: functional, organism-based; parameters: dose 2 mg/kg; method in brief: as §1
[19] = system: Trypanosoma brucei rhodesiense; assay: Antitrypanosomal activity against bloodstream Trypanosoma brucei rhodesiense STIB900 infected in NMRI mouse assessed as parasite free mouse survival at 5 mg/kg, ip administered for 4 consecutive days from day 3 to 6 postinfection measured up to 60 days; assay type: functional, organism-based; parameters: dose 5 mg/kg; method in brief: as §2

Row | SMILES | selectivity ratio [1] | selectivity ratio [2] | IC50 [3] [µM] | IC50 [4] [µM] | IC50 [5] [µM] | IC50 [6] [µM] | selectivity ratio [7] | Activity [8] | Survival [9] [days] | Activity [10] | Activity [11] | Survival [12] [days] | Survival [13] [days] | Ratio IC50 [14] | Ratio IC50 [15] | Survival [16] [days] | Survival [17] [days] | Activity [18] | Activity [19]
1 | CC(C)NC(=N)c1ccc(OCCCCCOc2ccc(C(=N)NC(C)C)cn2)nc1 | > 562 | > 605 | > 155 | 0.276 | > 100 | 0.256 | 2 | – | – | – | – | – | – | – | – | – | – | – | –
2 | CO/N=C(\N)c1cc(OCCCCCOc2ccnc(/C(N)=N/OC)c2)ccn1 | 8 | < 69 | 138 | 18.2 | > 100 | > 2 | 1 | inactive | 11.75 | – | – | – | – | – | – | – | – | – | –
3 | c1cc(OCCCCCOc2ccnc(C3=NCCN3)c2)cc(C2=NCCN2)n1 | 6 | 19 | 80.8 | 12.5 | > 100 | 4.26 | < 1 | – | – | – | – | – | – | – | – | – | – | – | –
4 | N/C(=N/O)c1ccc(OCCCCCOc2ccc(/C(N)=N\O)nc2)cn1 | 2 | < 16 | 166 | 108 | > 100 | > 10.7 | < 2 | – | – | Active | inactive | >60 | – | – | – | – | – | – | –
5 | CC(C)NC(=N)c1cc(OCCCCCOc2ccnc(C(=N)NC(C)C)c2)ccn1 | > 91 | > 117 | > 155 | 1.7 | > 100 | 1.33 | 2 | – | – | – | – | – | – | – | – | – | – | – | –
6 | c1cc(OCCCCCOc2cccc(C3=NCCN3)n2)nc(C2=NCCN2)c1 | 5 | 26 | 14.6 | 3.07 | 24 | 0.568 | < 1 | – | – | – | – | – | – | – | – | – | – | – | –
7 | N/C(=N\O)c1ccc(OCCCCCOc2ccc(/C(N)=N\O)cn2)nc1 | < 1 | 3 | 16.4 | 27.4 | > 100 | 6.5 | < 1 | – | – | inactive | – | 8.75 | – | – | – | – | – | – | –
8 | N=C(N)c1ccc(OCCCCCOc2ccc(C(=N)N)cc2)cc1 [PENTAMIDINE] | – | – | – | – | – | – | – | – | – | – | – | – | >45 | – | – | – | – | – | –
9 | CO/N=C(/N)c1ccc(OCCCCCOc2ccc(/C(N)=N\OC)nc2)cn1 | < 1 | 11 | 39.4 | 51.2 | > 50 | 3.5 | < 1 | – | – | inactive | – | 19.5 | – | – | – | – | – | – | –
10 | N=C(N)c1ccc(OCCCCCOc2ccc(C(=N)N)nc2)cn1 | 4900 | 544 | 4.9 | 0.001 | 0.47 | 0.009 | 11 | – | – | – | – | – | >36 | 4 | 3 | – | – | – | –
11 | Nc1nc(N)nc(Nc2ccc([As]3SCC(CO)S3)cc2)n1 (centres undefined) [MELARSOPROL] | – | – | – | – | – | – | – | – | – | – | – | – | – | – | – | >60 | >51.5 | Active | –
12 | N/C(=N\O)c1cccc(OCCCCCOc2cccc(/C(N)=N/O)n2)n1 | 3 | 5 | 52.2 | 19 | > 50 | 10.5 | 1 | – | – | – | – | – | – | – | – | – | – | – | –
13 | CC(C)NC(=N)c1ccc(OCCCCCOc2ccc(C(=N)NC(C)C)nc2)cn1 | 4350 | 24700 | 148 | 0.034 | 6 | 0.006 | 25 | – | – | – | – | – | 18.5 | – | – | – | – | – | inactive
14 | CO/N=C(\N)c1ccc(OCCCCCOc2ccc(/C(N)=N\OC)cn2)nc1 | > 7 | > 83 | > 185 | 25.9 | > 100 | 2.24 | 2 | – | – | – | – | – | – | – | – | – | – | – | –
15 | N=C(N)c1cc(OCCCCCOc2ccnc(C(=N)N)c2)ccn1 | 1160 | 3710 | 59.3 | 0.051 | 38 | 0.016 | 2 | – | – | – | – | – | 14 | – | – | – | – | – | inactive
16 | c1cc(OCCCCCOc2ccc(C3=NCCN3)cn2)ncc1C1=NCCN1 | 78 | 60 | 111 | 1.42 | > 100 | 1.86 | 1 | – | – | – | – | – | – | – | – | – | – | – | –
17 | N=C(N)c1ccc(OCCCCCOc2ccc(C(=N)N)cn2)nc1 | 1960 | 416 | 137 | 0.07 | 39 | 0.329 | 4 | – | – | – | – | – | 17.75 | – | – | – | – | – | inactive
18 | N/C(=N\O)c1cc(OCCCCCOc2ccnc(/C(N)=N/O)c2)ccn1 | 13 | < 76 | 159 | 12 | 45 | > 2.1 | 4 | inactive | 14.25 | – | – | – | – | – | – | – | – | – | –
19 | N=C(N)c1cccc(OCCCCCOc2cccc(C(=N)N)n2)n1 | 6000 | 4220 | 114 | 0.019 | 4.1 | 0.027 | 28 | – | – | – | – | – | 22.5 | – | – | – | – | – | inactive
20 | c1cc(C2=NCCN2)ncc1OCCCCCOc1ccc(C2=NCCN2)nc1 | 484 | 2290 | 82.3 | 0.17 | 36 | 0.036 | 2 | – | – | – | – | – | 12.75 | – | – | – | – | – | inactive
